# HUVEC prolif 384: human endothelial cell proliferation inhibition. HUVEC proliferation, CellTiter-Glo luminescence, 72 h; hits give low values. 1.1% of 86,000 active. AID 648. viability, % at 10 µM (by protocol);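 active = viability at or below 30%; inactive = viability above 30%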;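 also: 100% = median luminescence of DMSO-only cell control wells on each plate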
# bCat KO growth: beta-catenin-lacking colon tumor cell growth suppression | HCT116 beta-catenin knockout viability, CellTiter-Glo, 60 h; hits give low values | viability, % at 10 µM | 1.5% of 140,000 active | AID 818;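 active = viability at or under a set limit, the compound median less 4 SD, cut at about 6% in these data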;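 also: 0% = Hyamine 1622 control at 20 µM and 100% = untreated cell control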
# Lung fibro prol: blocks proliferation of human lung fibroblasts; 1.1% of 85,000 active; viability, % at 10 µM; LL 47 human lung fibroblast viability, ATP luminescence; hits give low values; AID 719;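 active = viability at or below 50% in the single dose screen; inactive = viability above 50%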;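 also: compound exposure lasted 72 h before the ATP readout; 100% = median luminescence of untreated cell-only wells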
#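 Benchmarks: Cell-only wells, no compound | Test system: LL 47 human lung fibroblasts, passage 12 or lower | Input: 1,150 cells/well | Measured by: CellTiter-Glo luminescence measuring cellular ATP | Medium: IMEM, 15% FBS supplement | Schedule: Overnight attachment after seeding, then 72 h compound exposure at 37 °C | Doses: Compound addition at 0.1% DMSO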
# H69AR inhibit: growth inhibitors of human H69AR lung tumor cells; 6% of 85,000 active; H69AR lung tumor viability, ATP luminescence, 72 h; hits give low values; AID 598; viability, % at 10 µM;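 active = viability at or below 40%; inactive = viability above 40%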;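 also: multidrug resistant small cell line overexpressing MRP-1 efflux transporter; 100% = mean luminescence of untreated control wells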
# PTEN del growth: suppresses growth of cells with PTEN deletion; HCT116 PTEN-null viability, CellTiter-Glo, 60 h; hits give low values; viability, % at 10 µM; 1.2% of 140,000 active; AID 827;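 active = viability at or below a set limit, 4 SD under the median of all tested compounds, cut at about 3.7% in these data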;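 also: PTEN knockout HCT116 line with beta catenin targeted HCT116 as companion control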
# The depositor's hits bear a star; / = no result shown. This excerpt belongs to a sample that is enriched for hits.
SMILES,HUVEC prolif 384,bCat KO growth,Lung fibro prol,H69AR inhibit,PTEN del growth
CN1CCN(C(=S)NC(=O)c2ccc(C(C)(C)C)cc2)CC1,/,98,/,/,105
COc1ccc(OC)c2c(C)cc(C)nc12,/,88,/,/,90
C=CCn1c(SCC(=O)c2c(N)n(CCC)c(=O)n(C)c2=O)nc2sc(CC)cc2c1=O,83,41,46*,7.7*,36
Cc1ccc(C)c(NC(=O)C(Sc2ncnc3ccccc23)c2ccccc2)c1 (stereo unspecified),/,67,/,/,1.2*
O=C(N/N=C1\CCCc2ccccc21)C(O)c1ccccc1 (stereo unspecified),/,97,/,/,88
CC(=O)N1CCN(c2ccccc2NC(=O)COc2cc(C)ccc2C(C)C)CC1,72,44,93,35*,42
Cc1ccc2c(C)nc(Nc3nc(CSc4nnnn4-c4ccccc4)cc(=O)[nH]3)nc2c1,88,2.7*,88,35*,3.3*
CCN(CC)c1ccc2cc(C(C)=O)c(=O)oc2c1,107,101,99,89,103
Cc1occc1-c1nnc(SCC(=O)N2CCc3ccccc32)o1,91,81,97,1.3*,90
COc1ccc(-c2nc3ccccc3c(=O)n2CCOc2cc(C)ccc2C)cc1,/,78,/,/,78
COC(=O)CC(=O)CSc1nc2c(cc1C#N)CCCCC2,82,106,101,81,99
N#C/C(=C\c1ccc(Sc2ccc(Cl)cc2)o1)c1nc2ccccc2[nH]1,/,53,/,/,34
O=[N+]([O-])c1cc(S(=O)(=O)C(F)(F)F)ccc1Sc1nc2ccccc2[nH]1,18*,1.5*,12*,1.7*,1.3*
O=C(Cc1cccs1)Nc1ccc(Cl)cc1,99,88,100,99,87
Cc1ccc2c(C)nc(Nc3nc(CSc4nnc(C)s4)cc(=O)[nH]3)nc2c1,17*,80,46*,35*,87
c1cn(CCCNc2ncnc3sc4c(c23)CCC4)cn1,90,103,88,89,88
CCc1noc(C)c1C(=O)Nc1nc(-c2ccc(Cl)cc2Cl)cs1,/,85,/,/,81
O=c1oc2ccccc2n1CSC1=NCCS1,54,87,85,21*,95
Cc1ccccc1-c1cc2c(nn1)-c1ccccc1C2=O,3.2*,3.4*,14*,17*,4
O=C(Nc1cnn(Cc2ccc(Cl)cc2Cl)c1)c1noc2c1CCCC2,87,94,106,84,86
Cc1nn(-c2ccc(Cl)cc2)c2sc(C(=O)N3CCN(c4ccccn4)CC3)cc12,36,92,96,21*,95
CCN(CC)c1ccc(N=Cc2ccccc2[N+](=O)[O-])cc1,/,46,/,/,53
O/N=C1\CC/C(=N\O)c2nn(-c3ccccc3Cl)nc21,77,105,47*,/,102
CCn1cc(C(=O)NCc2ccc3c(c2)OCO3)c(=O)c2cc(S(=O)(=O)N3CCOCC3)ccc21,87,90,90,57,85
CCCCN1C(=O)Nc2ccccc2S1(=O)=O,/,102,/,/,97
SMILES,HUVEC prolif 384,bCat KO growth,Lung fibro prol,H69AR inhibit,PTEN del growth
Cc1csc(NC(=O)c2c(O)c3c(n(CC(C)C)c2=O)CCCC3)n1,119,67,91,33*,72
CCOC(=O)c1cc2sccc2n1CC(=O)Nc1ccc2c(c1)OCCO2,94,93,92,38*,81
CCCCC(=O)NC(=S)Nc1ccc(S(=O)(=O)N2CCCC2)cc1,/,91,/,/,83
Cc1nc(Nc2ccc3c(c2)OCO3)c2oc3ccccc3c2n1,/,81,/,/,69
Cc1ccc(-c2nnc(-n3ncc(C#N)c3N)c3ccccc23)cc1C,/,85,/,/,88
CCn1cc(C(=O)Nc2nnc(C)s2)c(=O)c2cc(F)c(N3CCN(C(=O)c4ccco4)CC3)cc21,103,/,112,87,/
Cc1ccc(NC(=O)c2ccc(NCCN)c([N+](=O)[O-])c2)cc1Cl,/,3.4*,/,/,4
COc1ccc(C(=O)Nc2sc(C)c(C)c2CN2CC(C)OC(C)C2)cc1 (stereo unspecified),/,80,/,/,75
COc1ccc(C2NCCc3c2[nH]c2ccccc32)cc1COc1ccc(F)cc1 (stereo unspecified),/,1.2*,/,/,0.9*
Cc1cccc(OCC(=O)Nc2cc(C)ccc2O)c1,82,87,95,24*,95
Cn1c(=O)c2c(nc(NCc3ccc4c(c3)OCO4)n2Cc2ccc(F)cc2)n(C)c1=O,57,35,84,23*,32
O=C(CCCn1c(=O)c2sccc2n(CC(=O)OCc2ccccc2)c1=O)NCc1ccco1,87,89,96,92,88
COc1cc(CNc2ccc3[nH]c(=O)[nH]c3c2)cc(Br)c1OCC(=O)NC(C)(C)C,86,85,82,9.9*,88
CCN1C(=O)/C(=C/N(C(C)=O)c2ccccc2)N(c2ccccc2)C1=S,80,34,68,16*,31
COc1cccc(CNC(=O)C(c2ccc(Cl)cc2)C(C)C)c1 (stereo unspecified),/,80,/,/,70
COc1cc(C)c(C(C)C)cc1S(=O)(=O)n1cnc(C)c1,43,24,56,34*,28
O=C(COc1ccc(/C=N/NC(=O)C(=O)N2CCCCCC2)cc1)Nc1ccccc1Cl,/,96,/,/,101
CCOC(=O)c1ccc(NC(=O)CN2C(=O)C3C4C=CC(C4)C3C2=O)cc1 (stereo unspecified),94,107,100,35*,108
Cc1cccc(C(=O)NC(=S)NNC(=O)c2ccccc2Cl)c1,/,73,/,/,72
O=C(NCCO)C(c1ccccc1)c1ccccc1,98,86,/,36*,95
CCCNC(=O)CSc1nc(-c2cccs2)cc(C(F)(F)F)n1,100,90,97,88,76
COc1ccc(OC)c(S(=O)(=O)N2CCC(C(=O)N3CCc4ccccc4C3)CC2)c1,86,92,97,36*,86
COC(=O)c1cn(NC(=O)c2cc(OC)c(OC)c(OC)c2)c(=O)c2ccccc12,20*,39,49*,19*,22
Cc1cc(C)c2nc(SC(C)C#N)cc(C)c2c1 (stereo unspecified),93,78,96,31*,64
Cc1cc(=O)oc2cc(OCC3CC(c4ccccc4)=NO3)ccc12 (stereo unspecified),64,40,91,24*,43
SMILES,HUVEC prolif 384,bCat KO growth,Lung fibro prol,H69AR inhibit,PTEN del growth
CCN(CC)c1ccc(C2Nc3cccc4cccc(c34)N2)c(O)c1,74,/,97,19*,/
CCc1cccc(CC)c1NC(=O)CSc1nc2ccc(N3C(=O)C4C(C3=O)[C@H]3C=C[C@@H]4C3)cc2s1 (stereo partly specified),/,68,/,/,76
Cc1cccc(NC(=O)C2CCCN2/C=C/C(=O)C(F)(F)F)c1C (stereo unspecified),/,103,/,/,96
O=[N+]([O-])c1c(NCCCO)cc(SCc2ccco2)c2nonc12,/,10,/,/,58
CCc1ccc2c(c1)C1(NN=C(c3ccc(C)cc3)S1)C(=O)N2 (stereo unspecified),9.8*,1.4*,47*,2.3*,1.7*
O=C(Nc1ccc(F)cc1)N(Cc1cccs1)Cc1cc2cc3c(cc2[nH]c1=O)OCO3,/,66,/,/,60
